According to ChEMBL document CHEMBL2062460, “Disubstituted thiourea derivatives and their activity on CNS: synthesis and biological evaluation” (Eur J Med Chem, 2012):
≈ marks a conversion by molar mass, not a printed value. Calls of active or inactive are those of the source. The rule behind the calls is not given here.

Assays:
[1] = system: Enterococcus hirae; experiment: Antibacterial activity against Enterococcus hirae ATCC 10541 at 400 ug/disc after 18 hrs by disc diffusion method; assay type: functional
Outline: (§1)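 Disc diffusion per CLSI on Mueller–Hinton II agar; 9 mm paper discs loaded from methanol or DMSO solutions to 400 µg per disc, dried; growth inhibition zone diameter read after 18 h at 35 °C.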

[2] = system: Staphylococcus epidermidis; experiment: Antibacterial activity against methicillin-resistant Staphylococcus epidermidis clinical isolate 377/09 after 18 hrs by twofold serial agar dilution technique; assay type: functional; conditions: clinical isolate 377/09, 18 h
Outline: (§2)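 Clinical isolates came from patients in Warsaw Medical University Hospitals and were classed as methicillin-susceptible or -resistant. MIC was determined by twofold serial agar dilution on Mueller–Hinton II agar (CLSI), 3.125–400 µg/mL in agar, with compounds in methanol or DMSO. Inoculum was 10^4 CFU/mL and plates were read after 18 h at 35 °C.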

[3] = system: Staphylococcus epidermidis; experiment: Antibacterial activity against methicillin-resistant Staphylococcus epidermidis clinical isolate 315/08 after 18 hrs by twofold serial agar dilution technique; assay type: functional; conditions: clinical isolate 315/08, 18 h; outline: as §2
[4] = system: Staphylococcus aureus; experiment: Antibacterial activity against methicillin-resistant Staphylococcus aureus clinical isolate 356/09 after 18 hrs by twofold serial agar dilution technique; assay type: functional; conditions: clinical isolate 356/09, 18 h; outline: as §2
[5] = system: Staphylococcus epidermidis; experiment: Antibacterial activity against methicillin-resistant Staphylococcus epidermidis clinical isolate 317/08 after 18 hrs by twofold serial agar dilution technique; assay type: functional; conditions: clinical isolate 317/08, 18 h; outline: as §2
[6] = system: Staphylococcus epidermidis; experiment: Antibacterial activity against Staphylococcus epidermidis ATCC 12228 at 400 ug/disc after 18 hrs by disc diffusion method; assay type: functional; outline: as §1
[7] = system: Pseudomonas aeruginosa; experiment: Antibacterial activity against Pseudomonas aeruginosa NCTC 6749 at 400 ug/disc after 18 hrs by disc diffusion method; assay type: functional, organism-based; outline: as §1
[8] = system: Staphylococcus aureus; experiment: Antibacterial activity against methicillin-resistant Staphylococcus aureus clinical isolate 357/09 after 18 hrs by twofold serial agar dilution technique; assay type: functional; conditions: clinical isolate 357/09, 18 h; outline: as §2
[9] = system: Staphylococcus aureus; experiment: Antibacterial activity against Staphylococcus aureus ATCC 6538 after 18 hrs by twofold serial agar dilution technique; assay type: functional; conditions: ATCC 6538, 18 h
Outline: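 Twofold serial agar dilution on Mueller–Hinton II agar, following CLSI guidelines. Compounds were dissolved in methanol or DMSO and tested at final agar concentrations of 3.125–400 µg/mL. Final inoculum was 10^4 CFU/mL.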

[10] = system: Micrococcus luteus; experiment: Antibacterial activity against Micrococcus luteus ATCC 10240 after 18 hrs by twofold serial agar dilution technique; assay type: functional; conditions: ATCC 10240, 18 h
[11] = system: Staphylococcus aureus; experiment: Antibacterial activity against methicillin-susceptible Staphylococcus aureus clinical isolate 267/08 after 18 hrs by twofold serial agar dilution technique; assay type: functional; conditions: clinical isolate 267/08, 18 h; outline: as §2
[12] = system: Bacillus subtilis; experiment: Antibacterial activity against Bacillus subtilis ATCC 6633 at 400 ug/disc after 18 hrs by disc diffusion method; assay type: functional; conditions: ATCC 6633, 18 h, read-out: DIZ; outline: as §1
[13] = system: Staphylococcus aureus; experiment: Antibacterial activity against methicillin-resistant Staphylococcus aureus clinical isolate 376/09 after 18 hrs by twofold serial agar dilution technique; assay type: functional; conditions: clinical isolate 376/09, 18 h; outline: as §2
[14] = system: Staphylococcus aureus; experiment: Antibacterial activity against methicillin-susceptible Staphylococcus aureus clinical isolate 367/09 after 18 hrs by twofold serial agar dilution technique; assay type: functional; conditions: clinical isolate 367/09, 18 h; outline: as §2
[15] = system: Bacillus cereus; experiment: Antibacterial activity against Bacillus cereus ATCC 11778 after 18 hrs by twofold serial agar dilution technique; assay type: functional; conditions: ATCC 11778, 18 h
[16] = system: Staphylococcus epidermidis; experiment: Antibacterial activity against methicillin-resistant Staphylococcus epidermidis clinical isolate 340/09 after 18 hrs by twofold serial agar dilution technique; assay type: functional; conditions: clinical isolate 340/09, 18 h; outline: as §2
[17] = system: Bacillus subtilis; experiment: Antibacterial activity against Bacillus subtilis ATCC 6633 after 18 hrs by twofold serial agar dilution technique; assay type: functional; conditions: ATCC 6633, 18 h
[18] = system: Escherichia coli; experiment: Antibacterial activity against Escherichia coli ATCC 10538 at 400 ug/disc after 18 hrs by disc diffusion method; assay type: functional, organism-based; outline: as §1
[19] = system: Staphylococcus aureus; experiment: Antibacterial activity against methicillin-susceptible Staphylococcus aureus clinical isolate 372/09 after 18 hrs by twofold serial agar dilution technique; assay type: functional; conditions: clinical isolate 372/09, 18 h; outline: as §2
[20] = system: Human immunodeficiency virus 1; experiment: Antiviral activity against HIV1 infected in human MT4 cells assessed as virus-induced cytopathogenicity after 4 days by MTT assay; assay type: functional, organism-based; conditions: Human immunodeficiency virus 1, MT4, 96 h
[21] = system: Bacillus cereus; experiment: Antibacterial activity against Bacillus cereus ATCC 11778 at 400 ug/disc after 18 hrs by disc diffusion method; assay type: functional; conditions: ATCC 11778, 18 h, read-out: DIZ; outline: as §1
[22] = system: Staphylococcus aureus; experiment: Antibacterial activity against Staphylococcus aureus ATCC 6538 at 400 ug/disc after 18 hrs by disc diffusion method; assay type: functional; outline: as §1
[23] = system: Staphylococcus aureus; experiment: Antibacterial activity against Staphylococcus aureus ATCC 29213 at 400 ug/disc after 18 hrs by disc diffusion method; assay type: functional; conditions: ATCC 29213, 18 h, read-out: DIZ; outline: as §1
[24] = system: Staphylococcus epidermidis; experiment: Antibacterial activity against methicillin-resistant Staphylococcus epidermidis clinical isolate 342/09 after 18 hrs by twofold serial agar dilution technique; assay type: functional; conditions: clinical isolate 342/09, 18 h; outline: as §2
[25] = system: Staphylococcus aureus; experiment: Antibacterial activity against methicillin-resistant Staphylococcus aureus clinical isolate 309/08 after 18 hrs by twofold serial agar dilution technique; assay type: functional; conditions: clinical isolate 309/08, 18 h; outline: as §2
[26] = system: Staphylococcus aureus; experiment: Antibacterial activity against methicillin-susceptible Staphylococcus aureus clinical isolate 269/08 after 18 hrs by twofold serial agar dilution technique; assay type: functional; conditions: clinical isolate 269/08, 18 h; outline: as §2
[27] = system: Pseudomonas aeruginosa; experiment: Antibacterial activity against Pseudomonas aeruginosa ATCC 15442 at 400 ug/disc after 18 hrs by disc diffusion method; assay type: functional, organism-based; outline: as §1
[28] = system: Staphylococcus aureus; experiment: Antibacterial activity against methicillin-resistant Staphylococcus aureus clinical isolate 329/08 after 18 hrs by twofold serial agar dilution technique; assay type: functional; conditions: clinical isolate 329/08, 18 h; outline: as §2
[29] = system: Staphylococcus aureus; experiment: Antibacterial activity against methicillin-resistant Staphylococcus aureus clinical isolate 307/08 after 18 hrs by twofold serial agar dilution technique; assay type: functional; conditions: clinical isolate 307/08, 18 h; outline: as §2
[30] = system: Staphylococcus epidermidis; experiment: Antibacterial activity against methicillin-resistant Staphylococcus epidermidis clinical isolate 318/08 after 18 hrs by twofold serial agar dilution technique; assay type: functional; conditions: clinical isolate 318/08, 18 h; outline: as §2
[31] = system: Enterococcus hirae; experiment: Antibacterial activity against Enterococcus hirae ATCC 10541 after 18 hrs by twofold serial agar dilution technique; assay type: functional; conditions: ATCC 10541, 18 h
[32] = system: Staphylococcus aureus; experiment: Antibacterial activity against methicillin-susceptible Staphylococcus aureus clinical isolate 338/08 after 18 hrs by twofold serial agar dilution technique; assay type: functional; conditions: clinical isolate 338/08, 18 h; outline: as §2
[33] = system: Staphylococcus aureus; experiment: Antibacterial activity against Staphylococcus aureus ATCC 25923 at 400 ug/disc after 18 hrs by disc diffusion method; assay type: functional; outline: as §1
[34] = system: Staphylococcus aureus; experiment: Antibacterial activity against methicillin-susceptible Staphylococcus aureus clinical isolate 339/09 after 18 hrs by twofold serial agar dilution technique; assay type: functional; conditions: clinical isolate 339/09, 18 h; outline: as §2
[35] = system: Micrococcus luteus; experiment: Antibacterial activity against Micrococcus luteus ATCC 9341 at 400 ug/disc after 18 hrs by disc diffusion method; assay type: functional; conditions: ATCC 9341, 18 h, read-out: DIZ; outline: as §1
[36] = system: Staphylococcus aureus; experiment: Antibacterial activity against methicillin-resistant Staphylococcus aureus clinical isolate 275/08 after 18 hrs by twofold serial agar dilution technique; assay type: functional; conditions: clinical isolate 275/08, 18 h; outline: as §2
[37] = system: Staphylococcus aureus; experiment: Antibacterial activity against methicillin-susceptible Staphylococcus aureus clinical isolate 369/09 after 18 hrs by twofold serial agar dilution technique; assay type: functional; conditions: clinical isolate 369/09, 18 h; outline: as §2

| SMILES | MIC [2] | MIC [3] | MIC [4] | MIC [5] | diameter of the inhibition zone (DIZ) [7] | MIC [8] | MIC [9] | MIC [10] | MIC [11] | zone of inhibition at 400 µg/disc [12] | MIC [13] | MIC [14] | MIC [15] | MIC [16] | MIC [17] | diameter of the inhibition zone (DIZ) [18] | MIC [19] | EC50 [20] | zone of inhibition at 400 µg/disc [21] | zone of inhibition at 400 µg/disc [23] | further results |
| --- | --- | --- | --- | --- | --- | --- | --- | --- | --- | --- | --- | --- | --- | --- | --- | --- | --- | --- | --- | --- | --- |
| S=C(Nc1ccc(I)cc1)Nc1nc[nH]n1 | 25 µg/mL (≈ 72.4 µM) | 50 µg/mL (≈ 145 µM) | 50 µg/mL (≈ 145 µM) | 50 µg/mL (≈ 145 µM) | inactive | 50 µg/mL (≈ 145 µM) | 25 µg/mL (≈ 72.4 µM) | 12.5 µg/mL (≈ 36.2 µM) | 25 µg/mL (≈ 72.4 µM) | 18 mm | 50 µg/mL (≈ 145 µM) | 25 µg/mL (≈ 72.4 µM) | 12.5 µg/mL (≈ 36.2 µM) | 25 µg/mL (≈ 72.4 µM) | 12.5 µg/mL (≈ 36.2 µM) | inactive | 25 µg/mL (≈ 72.4 µM) | > 46 µM | 13 mm | 13 mm | zone of inhibition at 400 µg/disc ([1]; ATCC 10541, 18 h, read-out: DIZ): 13 mm; diameter of the inhibition zone (DIZ) [6]: inactive; zone of inhibition at 400 µg/disc ([22]; ATCC 6538, 18 h, read-out: DIZ): 12 mm; MIC [24]: 25 µg/mL (≈ 72.4 µM); MIC [25]: 25 µg/mL (≈ 72.4 µM); MIC [26]: 25 µg/mL (≈ 72.4 µM); diameter of the inhibition zone (DIZ) [27]: inactive; MIC [28]: 25 µg/mL (≈ 72.4 µM); MIC [29]: 50 µg/mL (≈ 145 µM); MIC [30]: 12.5 µg/mL (≈ 36.2 µM); MIC [31]: 400 µg/mL (≈ 1160 µM); MIC [32]: 50 µg/mL (≈ 145 µM); zone of inhibition at 400 µg/disc ([33]; ATCC 25923, 18 h, read-out: DIZ): 13 mm; MIC [34]: 50 µg/mL (≈ 145 µM); zone of inhibition at 400 µg/disc [35]: 13 mm; MIC [36]: 50 µg/mL (≈ 145 µM); MIC [37]: 50 µg/mL (≈ 145 µM) |
| S=C(Nc1ccccc1)Nc1nc[nH]n1 | 50 µg/mL (≈ 228 µM) | 100 µg/mL (≈ 456 µM) | 50 µg/mL (≈ 228 µM) | 100 µg/mL (≈ 456 µM) | inactive | 50 µg/mL (≈ 228 µM) | 100 µg/mL (≈ 456 µM) | 50 µg/mL (≈ 228 µM) | 50 µg/mL (≈ 228 µM) | 16 mm | 50 µg/mL (≈ 228 µM) | 50 µg/mL (≈ 228 µM) | 100 µg/mL (≈ 456 µM) | 50 µg/mL (≈ 228 µM) | 50 µg/mL (≈ 228 µM) | inactive | 50 µg/mL (≈ 228 µM) | > 100 µM | 12 mm | 11 mm | diameter of the inhibition zone (DIZ) [1]: inactive; zone of inhibition at 400 µg/disc ([6]; ATCC 12228, 18 h, read-out: DIZ): 12 mm; diameter of the inhibition zone (DIZ) [22]: inactive; MIC [24]: 200 µg/mL (≈ 912 µM); MIC [25]: 50 µg/mL (≈ 228 µM); MIC [26]: 50 µg/mL (≈ 228 µM); diameter of the inhibition zone (DIZ) [27]: inactive; MIC [28]: 50 µg/mL (≈ 228 µM); MIC [29]: 50 µg/mL (≈ 228 µM); MIC [30]: 50 µg/mL (≈ 228 µM); MIC [31]: 200 µg/mL (≈ 912 µM); MIC [32]: 50 µg/mL (≈ 228 µM); diameter of the inhibition zone (DIZ) [33]: inactive; MIC [34]: 50 µg/mL (≈ 228 µM); zone of inhibition at 400 µg/disc [35]: 14 mm; MIC [36]: 100 µg/mL (≈ 456 µM); MIC [37]: 50 µg/mL (≈ 228 µM) |
